Publication PMC12271353 (Scientific Reports, 2025)
Read-outs that look alike come from different tables or passages of the source.

Columns and labels:
[1] = tested on: pBR322 plasmid DNA; assay: DNA nicking assay; assay type: biochemical; details: with Fenton's reagent; 10 µg/mL
Method in brief: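 pBR322 supercoiled plasmid (2 µL of a 50 µg/100 µL stock) mixed with 10 µL Fenton's reagent (80 mM FeCl₃, 30 mM H₂O₂, 50 mM ascorbic acid) and test compound (2–10 µg/mL) in water to 20 µL. Incubated for 30 min at 37 °C, then run on 1% agarose gel. Form I, II and III percentages were derived by densitometry. Water replaced Fenton's reagent as the negative control, and rutin served as the positive control.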

[2] = tested on: S. Typhimurium TA100; details: highest dose 250 μg/100 μL, cited from earlier work
[3] = tested on: MRSA; assay: Kirby-Bauer disc diffusion; assay type: cell-based, methicillin-resistant Staphylococcus aureus; details: Staphylococcus aureus
Method in brief: (§1)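 Kirby-Bauer method. Mueller Hinton agar plates were seeded with the test bacteria. Discs carrying 30 µg of test compound were placed on the surface and left to diffuse for 30 min at 4 °C. Plates were incubated at 37 °C, and inhibition zones were measured in mm.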

[4] = tested on: S. Typhimurium TA98; details: highest dose 250 μg/100 μL, ref Sharma et al.[46]; cited from earlier work
[5] = tested on: VRE; assay: Kirby-Bauer disc diffusion; assay type: cell-based, Vancomycin-resistant Enterococcus; details: HFM-2P, teicoplanin 30 µg/disc
Method in brief: as §1

Compound: C[C@@H]1O[C@@H](OC[C@H]2O[C@@H](Oc3c(-c4ccc(O)c(O)c4)oc4cc(O)cc(O)c4c3=O)[C@H](O)[C@@H](O)[C@@H]2O)[C@H](O)[C@H](O)[C@H]1O [Rutin, rutin]
- Form I (supercoiled) DNA [1]: 54.72%
- Form II DNA [1]: 45.27%

Compound: CC1OC(n2ccc(NC(=O)c3ccc(N)cc3)nc2=O)CCC1OC1OC(C)C(N(C)C)C(O)C1O (stereo not shown) [plicacetin]
- Antimutagenic activity ([2]; ref Devi et al.[33]): 41.10–88.53%

Compound: CN[C@H](CC(C)C)C(=O)N[C@H]1C(=O)N[C@@H](CC(N)=O)C(=O)N[C@H]2C(=O)N[C@H]3C(=O)N[C@H](C(=O)N[C@H](C(=O)O)c4cc(O)cc(O)c4-c4cc3ccc4O)[C@H](O)c3ccc(c(Cl)c3)Oc3cc2cc(c3O[C@@H]2O[C@H](CO)[C@@H](O)[C@H](O)[C@H]2O[C@H]2C[C@](C)(N)[C@H](O)[C@H](C)O2)Oc2ccc(cc2Cl)[C@H]1O [vancomycin]
- zone of inhibition at 30 µg/disc [3]: 18 mm

Compound: salvianolic acid B
- Antimutagenic activity ([2]; ref Sharma et al.[46]): 41.10–88.53%
- Antimutagenic activity [4]: 47.87–88.11%

Compound: teicoplanin
- Zone of inhibition [5]: 15 mm
